Calls of active or inactive are those of the source. The rule behind the calls is not given here.
Columns and labels:
[1] = tested on: Mus musculus; experiment: Toxicity in Swiss albino mouse assessed as change in WBC count at 1000 mg/kg, po (reference value: 14.2 +/- 7.49 X 10^3/mm'3); format: organism-based; design: dose 1000 mg/kg, route oral; conditions: in vivo
[2] = tested on: Mus musculus; experiment: Toxicity in Swiss albino mouse assessed as change in serum protein level at 1000 mg/kg, po (reference value: 1.11 +/- 0.14 mg/ml); format: organism-based; design: dose 1000 mg/kg, route oral; conditions: in vivo
[3] = tested on: Mus musculus; experiment: Toxicity in Swiss albino mouse assessed as change in creatinine level at 5 mg/kg, po (reference value: 0.63 +/- 0.18 mg/dL); format: organism-based; design: dose 5 mg/kg, route oral; conditions: in vivo
[4] = tested on: Mus musculus; experiment: Toxicity in Swiss albino mouse assessed as change in ALKP level at 5 mg/kg, po (reference value: 218.67 +/- 12.43 U/L); format: organism-based; design: dose 5 mg/kg, route oral; conditions: in vivo
[5] = tested on: MCF7; experiment: Cell cycle arrest in human MCF7 cells assessed as accumulation at G1 phase at 5 to 30 uM after 24 hrs by propidium iodide staining-based FACS analysis; format: functional
How it was run: (§1)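 MCF-7 in DMEM, 10% FBS, 37 °C, 5% CO2; treated 24 h, harvested, washed cold PBS, resuspended 2 × 10⁶ cells/ml, fixed absolute ethanol, RNase A treated, propidium iodide (50 µg/mL) 30 min room temperature; DNA content by flow cytometry; phase distribution versus untreated control.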

[6] = tested on: Mus musculus; experiment: Toxicity in Swiss albino mouse assessed as change in SGOT level at 1000 mg/kg, po (reference value: 25.27 +/- 1.32 U/L); format: organism-based; design: dose 1000 mg/kg, route oral; conditions: in vivo
[7] = tested on: Mus musculus; experiment: Toxicity in Swiss albino mouse assessed as change in SGOT level at 5 mg/kg, po (reference value: 25.27 +/- 1.32 U/L); format: organism-based; design: dose 5 mg/kg, route oral; conditions: in vivo
[8] = tested on: MCF7; experiment: Cytotoxicity against human MCF7 cells after 72 hrs by MTT assay; format: functional, cell-based; conditions: MCF7, 72 h
How it was run: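 Cells in DMEM, 10% FBS, 37 °C, 5% CO2, plated and incubated 24 h; compounds diluted in phenol-red-free DMEM with 0.5% FBS, vehicle control; after exposure, MTT (5 mg/mL stock) added 3 h, formazan dissolved in DMSO, absorbance 570 nm; IC50 derived; podophyllotoxin and tamoxifen positive controls.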

[9] = tested on: Mus musculus; experiment: Toxicity in Swiss albino mouse assessed as change in SGPT level at 5 mg/kg, po (reference value: 12.28 +/- 3.73 U/L); format: organism-based; design: dose 5 mg/kg, route oral; conditions: in vivo
[10] = tested on: Mus musculus; experiment: Toxicity in Swiss albino mouse assessed as change in SGPT level at 1000 mg/kg, po (reference value: 12.28 +/- 3.73 U/L); format: organism-based; design: dose 1000 mg/kg, route oral; conditions: in vivo
[11] = tested on: Mus musculus; experiment: Toxicity in Swiss albino mouse assessed as change in WBC count at 50 mg/kg, po (reference value: 14.2 +/- 7.49 X 10^3/mm'3); format: organism-based; design: dose 50 mg/kg, route oral; conditions: in vivo
[12] = tested on: Mus musculus; experiment: Toxicity in Swiss albino mouse assessed as change in body weight at 1000 mg/kg, po (reference value: 24.5 +/- 0.76 g); format: organism-based; design: dose 1000 mg/kg, route oral; conditions: in vivo
[13] = tested on: Mus musculus; experiment: Toxicity in Swiss albino mouse assessed as change in cholesterol level at 300 mg/kg, po (reference value: 81.64 +/- 4.26 mg/dL); format: organism-based; design: dose 300 mg/kg, route oral; conditions: in vivo
[14] = tested on: Mus musculus; experiment: Toxicity in Swiss albino mouse assessed as change in RBC count at 5 mg/kg, po (reference value: 5.43 +/- 0.27 million/mm'3); format: organism-based; design: dose 5 mg/kg, route oral; conditions: in vivo
[15] = tested on: Mus musculus; experiment: Toxicity in Swiss albino mouse assessed as change in creatinine level at 50 mg/kg, po (reference value: 0.63 +/- 0.18 mg/dL); format: organism-based; design: dose 50 mg/kg, route oral; conditions: in vivo
[16] = target: Tubulin (Homo sapiens) (UniProt P68371+Q9H4B7+P0DPH7+P68366+Q13509+Q71U36+P04350+Q3ZCM7+P07437+P68363+Q9BQE3+Q6PEY2+Q13885+Q9BVA1+Q9BUF5); experiment: Induction of tubulin polymerization (unknown origin) at 10 to 40 uM measured every min for 1 hr in presence of PDT; format: protein-complex assay
How it was run: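 Tubulin 3 mg/mL in 80 mM PIPES pH 6.9, 2 mM MgCl2, 0.5 mM EGTA, 1 mM GTP, 15% glycerol at 37 °C with test compounds at varied concentrations; turbidity at 340 nm read every min for 1 h; podophyllotoxin inhibitor and paclitaxel stabiliser references, DMSO negative control.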

[17] = tested on: Mus musculus; experiment: Toxicity in Swiss albino mouse assessed as change in total haemoglobin level at 1000 mg/kg, po (reference value: 11.39 +/- 0.84 g/dL); format: organism-based; design: dose 1000 mg/kg, route oral; conditions: in vivo
[18] = tested on: MCF7; experiment: Cell cycle arrest in human MCF7 cells assessed as accumulation at G2/M phase at 5 to 30 uM after 24 hrs by propidium iodide staining-based FACS analysis; format: functional; how it was run: as §1
[19] = tested on: Mus musculus; experiment: Toxicity in Swiss albino mouse assessed as change in creatinine level at 300 mg/kg, po (reference value: 0.63 +/- 0.18 mg/dL); format: organism-based; design: dose 300 mg/kg, route oral; conditions: in vivo
[20] = tested on: Mus musculus; experiment: Toxicity in Swiss albino mouse assessed as change in triglyceride level at 5 mg/kg, po (reference value: 121.45 +/- 24.02 mg/dL); format: organism-based; design: dose 5 mg/kg, route oral; conditions: in vivo
[21] = tested on: Mus musculus; experiment: Toxicity in Swiss albino mouse assessed as change in neutrophil count at 5 to 1000 mg/kg, po relative to control; format: organism-based; design: dose 5-1000 mg/kg, route oral; conditions: in vivo
[22] = tested on: MDA-MB-231; experiment: Cell cycle arrest in human MDA-MB-231 cells assessed as increase in sub-diploid population after 24 hrs by propidium iodide staining-based FACS analysis; format: functional
How it was run: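 MDA-MB-231 grown in DMEM with 10% FBS at 37 °C, 5% CO2; 24 h treatment, then cold-PBS wash, 2 × 10⁶ cells/ml, absolute-ethanol fixation, RNase A, propidium iodide 50 µg/mL for 30 min at room temperature; flow cytometric DNA content, sub-diploid fraction scored.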

[23] = tested on: Mus musculus; experiment: Toxicity in Swiss albino mouse assessed as change in ALKP level at 50 mg/kg, po (reference value: 218.67 +/- 12.43 U/L); format: organism-based; design: dose 50 mg/kg, route oral; conditions: in vivo
[24] = tested on: Mus musculus; experiment: Toxicity in Swiss albino mouse assessed as change in cholesterol level at 5 mg/kg, po (reference value: 81.64 +/- 4.26 mg/dL); format: organism-based; design: dose 5 mg/kg, route oral; conditions: in vivo
[25] = tested on: Mus musculus; experiment: Toxicity in Swiss albino mouse assessed as change in cholesterol level at 1000 mg/kg, po (reference value: 81.64 +/- 4.26 mg/dL); format: organism-based; design: dose 1000 mg/kg, route oral; conditions: in vivo
[26] = tested on: Mus musculus; experiment: Toxicity in Swiss albino mouse assessed as morbidity at 5 to 1000 mg/kg, po; format: organism-based; design: dose 5-1000 mg/kg, route oral; conditions: in vivo
How it was run: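 Swiss albino mice (3 male, 3 female per group, 20-25 g) were given one oral dose of 5, 50, 300 or 1000 mg/kg in DMSO/0.7% carboxymethyl cellulose, or vehicle. Mortality and signs of ill health were checked hourly on the dosing day, then daily for 7 days. Checks covered skin, mucous membranes, eyes, secretions, lachrymation, pilo-erection, respiration, gait, posture and response to handling.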

[27] = tested on: Mus musculus; experiment: Toxicity in Swiss albino mouse assessed as change in serum protein level at 5 mg/kg, po (reference value: 1.11 +/- 0.14 mg/ml); format: organism-based; design: dose 5 mg/kg, route oral; conditions: in vivo
[28] = tested on: Mus musculus; experiment: Toxicity in Swiss albino mouse assessed as change in body weight at 5 mg/kg, po (reference value: 24.5 +/- 0.76 g); format: organism-based; design: dose 5 mg/kg, route oral; conditions: in vivo
[29] = tested on: Mus musculus; experiment: Toxicity in Swiss albino mouse assessed as change in total haemoglobin level at 300 mg/kg, po (reference value: 11.39 +/- 0.84 g/dL); format: organism-based; design: dose 300 mg/kg, route oral; conditions: in vivo

## CCOC(=O)/C=C/c1ccc(O)c(/C(=C/c2ccc(O)cc2)C(=O)OCC)c1
[1]
  Activity: 15.94 ×10³ /mm3
[2]
  Activity: 1.02 mg/mL
[3]
  Activity: 1.05 mg/dL
[4]
  Activity: 227.47 U/L
[5]
  Activity: inactive
[6]
  Activity: 53.29 U/L
[7]
  Activity: 27.67 U/L
[8]
  IC50: 3.27 µM
[9]
  Activity: 13.15 U/L
[10]
  Activity: 21.95 U/L
[11]
  Activity: 14.7 ×10³ /mm3
[12]
  Activity: 26.5 g
[13]
  Activity: 77.65 mg/dL
[14]
  Activity: 5.99 million/mm3
[15]
  Activity: 1.45 mg/dL
[16]
  Activity: inactive
[17]
  Activity: 13.32 g/dL
[18]
  Activity: Active
[19]
  Activity: 0.79 mg/dL
[20]
  Activity: 106.46 mg/dL
[21]
  Activity: Non-toxic
[22]
  Activity: Dose-dependent effect
[23]
  Activity: 234.14 U/L
[24]
  Activity: 75.94 mg/dL
[25]
  Activity: 60.3 mg/dL
[26]
  Activity: Non-toxic
[27]
  Activity: 0.88 mg/mL
[28]
  Activity: 24.33 g
[29]
  Activity: 10.83 g/dL
